Measurements published in ChEMBL document CHEMBL1833955, “Optimization of (arylpiperazinylbutyl)oxindoles exhibiting selective 5-HT₇ receptor antagonist activity” (J Med Chem, 2011).
pKi: −log10 of the molar value.

Assays:
[1] = Drug level in NMRI mouse brain at 10 mg/kg, ip after 30 mins by HPLC/MS/MS analysis; format: ADME, organism-based; parameters: dose 10 mg/kg, route intraperitoneal; conditions: read-out: Drug uptake
In short: (§1)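 Male NMRI mice, 25–30 g, given four compounds together ip as a cassette suspension in 0.4% methyl cellulose (n = 3/dose). After 30 min, vena cava blood and brain collected. Brain homogenised in 4 volumes of water; samples extracted with acetonitrile–water 3:1 and analysed by gradient HPLC-MS/MS against spiked calibrators. Brain/plasma given as percentage.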

[2] = Drug level in NMRI mouse brain at 1 mg/kg, ip after 30 mins by HPLC/MS/MS analysis; format: ADME, organism-based; parameters: dose 1 mg/kg, route intraperitoneal; conditions: read-out: Drug uptake; in short: as §1
[3] = Metabolic stability in human liver microsomes after 60 mins by HPLC-MS/MS analysis; format: ADME, Microsome; conditions: read-out: Stability
In short: (§2)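 Test compound at 100 nM final incubated with rat or human liver microsomes (0.33 mg/mL) at 37 °C for 0, 5, 15, 30 and 60 min. Buffer Tris-HCl pH 7.4 with Mg2+ and BSA. Reaction started with NADPH and stopped with ice-cold MeOH. Parent compound measured by HPLC-MS/MS, positive-ion MRM.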

[4] = Plasma concentration in NMRI mouse at 10 mg/kg, ip after 30 mins by HPLC-MS/MS analysis; format: ADME, organism-based; parameters: dose 10 mg/kg, route intraperitoneal; in short: as §1
[5] = Plasma concentration in NMRI mouse at 1 mg/kg, ip after 30 mins by HPLC-MS/MS analysis; format: ADME, organism-based; parameters: dose 1 mg/kg, route intraperitoneal; in short: as §1
Mus musculus [6] = experiment: Anxiolytic activity in ip dosed NMRI mouse assessed as behavioral activity administered 30 mins prior to test measured up to 5 mins by light-dark test; format: functional; conditions: read-out: MED
In short: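 Male NMRI mice, 25–33 g, housed in the dark, dosed ip 30 min before test. Each mouse placed in the centre of the lit side of an automated two-compartment chamber under a 2-lx light. Activity recorded for 5 min: time in each area, transitions, horizontal and vertical activity. Means ± SEM, one-way ANOVA with Duncan's test; MED reported.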

[7] = Selectivity ratio of Ki for alpha1-adrenergic receptor in rat frontal cortex membrane to Ki for human 5-HT7 receptor; format: cell membranes
[8] = Metabolic stability in rat liver microsomes after 60 mins by HPLC-MS/MS analysis; format: ADME, Microsome; conditions: read-out: Stability; in short: as §2
[9] = Drug level in NMRI mouse brain at 3 mg/kg, ip after 30 mins by HPLC/MS/MS analysis; format: ADME, organism-based; parameters: dose 3 mg/kg, route intraperitoneal; conditions: read-out: Drug uptake; in short: as §1
[10] = Selectivity ratio of Ki for 5-HT1A receptor in rat frontal cortex membrane to Ki for human 5-HT7 receptor; format: cell membranes
[11] = biological target: T1, Adrenergic receptor alpha-1 (Rattus norvegicus, UniProt P15823+P23944+P43140); experiment: Displacement of [3H]prazosin from alpha1-adrenergic receptor in rat frontal cortex membrane after 45 mins by scintillation spectrometry; format: cell membranes
T1 sequence (P15823 whole entry): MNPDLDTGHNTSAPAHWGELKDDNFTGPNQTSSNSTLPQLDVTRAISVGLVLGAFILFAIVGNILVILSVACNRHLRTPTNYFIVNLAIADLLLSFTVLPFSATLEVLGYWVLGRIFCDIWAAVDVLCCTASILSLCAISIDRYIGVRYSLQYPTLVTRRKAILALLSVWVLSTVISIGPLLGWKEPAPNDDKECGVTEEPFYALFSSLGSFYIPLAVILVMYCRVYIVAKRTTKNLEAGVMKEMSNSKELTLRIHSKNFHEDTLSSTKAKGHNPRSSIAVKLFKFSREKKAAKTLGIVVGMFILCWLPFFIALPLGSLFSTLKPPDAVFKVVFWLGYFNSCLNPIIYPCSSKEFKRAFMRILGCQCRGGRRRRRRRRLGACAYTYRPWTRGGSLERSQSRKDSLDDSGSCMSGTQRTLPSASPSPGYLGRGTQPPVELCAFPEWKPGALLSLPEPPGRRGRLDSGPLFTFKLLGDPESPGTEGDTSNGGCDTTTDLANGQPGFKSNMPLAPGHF
T1 sequence (P23944 whole entry): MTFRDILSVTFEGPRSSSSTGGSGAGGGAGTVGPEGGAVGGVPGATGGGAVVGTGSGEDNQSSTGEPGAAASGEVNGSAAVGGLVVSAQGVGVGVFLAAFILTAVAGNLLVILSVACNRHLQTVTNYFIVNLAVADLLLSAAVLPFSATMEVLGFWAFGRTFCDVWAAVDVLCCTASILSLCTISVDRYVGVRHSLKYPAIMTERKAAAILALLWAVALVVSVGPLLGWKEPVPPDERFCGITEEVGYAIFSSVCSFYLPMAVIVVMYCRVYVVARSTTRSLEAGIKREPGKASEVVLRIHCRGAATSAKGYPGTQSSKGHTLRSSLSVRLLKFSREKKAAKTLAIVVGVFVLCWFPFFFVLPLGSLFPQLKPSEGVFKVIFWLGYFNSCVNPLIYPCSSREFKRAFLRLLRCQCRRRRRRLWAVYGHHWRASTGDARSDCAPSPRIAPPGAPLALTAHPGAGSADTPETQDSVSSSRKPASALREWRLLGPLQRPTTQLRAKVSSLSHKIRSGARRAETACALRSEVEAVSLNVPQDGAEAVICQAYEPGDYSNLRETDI
T1 sequence (P43140 whole entry): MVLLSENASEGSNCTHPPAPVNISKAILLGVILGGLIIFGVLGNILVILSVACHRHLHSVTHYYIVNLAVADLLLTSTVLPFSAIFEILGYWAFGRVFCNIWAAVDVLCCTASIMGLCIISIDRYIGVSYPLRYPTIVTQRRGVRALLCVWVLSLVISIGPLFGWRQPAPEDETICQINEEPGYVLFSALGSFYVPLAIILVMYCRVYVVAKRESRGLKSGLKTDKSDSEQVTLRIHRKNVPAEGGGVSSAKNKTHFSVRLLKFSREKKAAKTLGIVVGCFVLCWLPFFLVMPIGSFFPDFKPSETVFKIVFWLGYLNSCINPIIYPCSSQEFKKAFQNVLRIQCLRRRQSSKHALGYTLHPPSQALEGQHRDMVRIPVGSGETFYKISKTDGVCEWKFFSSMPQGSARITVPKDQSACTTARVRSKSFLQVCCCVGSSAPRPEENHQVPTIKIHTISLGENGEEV
In short: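 Rat frontal cortex tissue frozen on dry ice, homogenised in 50 mM Tris-HCl pH 7.7 and washed by centrifugation. [3H]prazosin at 0.6 nM; 10 μM prazosin defines nonspecific binding. 45 min at 25 °C, GF/B filtration, scintillation counting. Triplicates; Ki from two nine-concentration curves fitted to a single-site model.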

[12] = Plasma concentration in NMRI mouse at 3 mg/kg, ip after 30 mins by HPLC-MS/MS analysis; format: ADME, organism-based; parameters: dose 3 mg/kg, route intraperitoneal; in short: as §1
[13] = biological target: T2, 5-hydroxytryptamine receptor 1A (Rattus norvegicus) (UniProt P19327); experiment: Displacement of [3H]8-OH-DPAT from 5-HT1A receptor in rat frontal cortex membrane at 10^-7 M after 45 mins by scintillation counting; format: cell membranes
T2 sequence (whole entry): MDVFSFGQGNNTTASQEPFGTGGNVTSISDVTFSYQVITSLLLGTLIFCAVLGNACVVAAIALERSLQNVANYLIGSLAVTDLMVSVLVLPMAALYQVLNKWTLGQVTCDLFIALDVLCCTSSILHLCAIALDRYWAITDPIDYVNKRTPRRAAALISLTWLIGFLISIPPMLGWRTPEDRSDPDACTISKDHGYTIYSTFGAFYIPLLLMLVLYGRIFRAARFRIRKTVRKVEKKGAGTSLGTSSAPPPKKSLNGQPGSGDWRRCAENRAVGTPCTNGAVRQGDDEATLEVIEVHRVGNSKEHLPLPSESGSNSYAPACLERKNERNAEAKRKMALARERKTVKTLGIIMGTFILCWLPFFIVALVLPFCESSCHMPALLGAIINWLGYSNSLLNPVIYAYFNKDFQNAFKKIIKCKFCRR

Mus musculus [14] = experiment: Antidepressant activity in ip dosed NMRI mouse assessed as decrease in immobility time administered 30 mins prior to test measured last 4 mins of 6 mins testing period by forced swimming test; format: functional; conditions: read-out: MED
In short: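 Mice given drug or vehicle ip 30 min before test. Each mouse placed in a 17.7 cm high, 12 cm diameter glass cylinder holding 25 °C water to 12.5 cm depth, four mice at a time. Immobility (floating, only movements keeping head above water) timed over the last 4 min of a 6 min session.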

[15] = biological target: 5-hydroxytryptamine receptor 7 (Homo sapiens, UniProt P34969); experiment: Displacement of [3H]CT from human 5-HT7 receptor expressed in CHO cells by scintillation spectrometry; format: cell-based
In short: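 Cloned human 5-HT7 receptor from CHO cells, run under the supplier's recommended conditions with [3H]CT. Nonspecific binding with 25 μM clozapine. Ended by GF/C filtration, then scintillation counting. Ki taken from two nine-concentration displacement curves run in triplicate, single-site fit.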

[16] = biological target: T3, 5-hydroxytryptamine receptor 1A (Rattus norvegicus, UniProt P19327); experiment: Displacement of [3H]8-OH-DPAT from 5-HT1A receptor in rat frontal cortex membrane after 45 mins by scintillation counting; format: cell membranes
T3 sequence (P19327 whole entry): T2 sequence (whole entry)
In short: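 Membranes from adult rat frontal cortex, prepared in 50 mM Tris-HCl pH 7.7 with washes and a 37 °C preincubation. Incubation buffer: 6.66 mM CaCl2, 16.66 μM pargyline, 0.166% ascorbic acid. Ligand 1.5 nM [3H]8-OH-DPAT; 10 μM 5-HT defines nonspecific binding. 45 min at 25 °C, GF/B filtration, scintillation counting. Triplicates; Ki from two nine-point curves, single-site fit.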

Chain of 5-hydroxytryptamine receptor 7 (P34969 whole entry): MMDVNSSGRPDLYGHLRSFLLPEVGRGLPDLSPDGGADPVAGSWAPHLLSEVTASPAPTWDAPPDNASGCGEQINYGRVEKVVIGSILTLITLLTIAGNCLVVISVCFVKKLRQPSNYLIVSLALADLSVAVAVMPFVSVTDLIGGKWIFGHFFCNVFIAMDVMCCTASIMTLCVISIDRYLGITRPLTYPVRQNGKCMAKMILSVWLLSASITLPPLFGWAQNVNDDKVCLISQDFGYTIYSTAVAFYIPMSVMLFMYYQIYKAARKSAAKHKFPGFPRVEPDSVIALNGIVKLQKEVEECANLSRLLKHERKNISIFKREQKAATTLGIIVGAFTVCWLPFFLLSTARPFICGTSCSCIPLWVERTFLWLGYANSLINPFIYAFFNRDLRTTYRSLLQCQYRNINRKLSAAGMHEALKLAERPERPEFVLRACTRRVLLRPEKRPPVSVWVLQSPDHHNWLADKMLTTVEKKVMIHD

Row | SMILES | concentration at 0.5 h [1] [nM] | concentration at 0.5 h [2] [nM] | remaining at 1 h [3] [%] | concentration at 0.5 h [4] [nM] | concentration at 0.5 h [5] [nM] | minimal effective dose (Mus musculus [6]) [mg/kg] | Ratio Ki [7] | remaining at 1 h [8] [%] | concentration at 0.5 h [9] [nM] | Ratio Ki [10] | Ki [11] [nM] | concentration at 0.5 h [12] [nM] | inhibition [13] [%] | minimal effective dose (Mus musculus [14]) [mg/kg] | pKi [15] | pKi [16]
1 | CCC1(CCCCN2CCN(c3ccc(Cl)cc3)CC2)C(=O)Nc2ccc(F)cc21 (centres undefined) | 342 | 51 | 36 | 271 | 44 | > 10 | 68 | 17 | 186 | > 100 | 190 | 211 | 9 | – | – | –
2 | CCC1(CCCCN2CCN(c3ccc(Cl)cc3)CC2)C(=O)Nc2ccccc21 (centres undefined) | 379 | 42 | 34 | 399 | 70 | > 10 | 245 | 9 | 141 | > 100 | 93 | 245 | 11 | – | – | –
3 | CCC1(CCCCN2CCN(c3ccc(F)cc3)CC2)C(=O)Nc2ccccc21 (centres undefined) | 364 | 62 | 34 | 168 | 34 | – | 91 | 8 | 431 | > 100 | 39 | 178 | 10 | > 10 | – | –
4 | CCC1(CCCCN2CCN(c3ccc(Cl)cc3)CC2)C(=O)Nc2ccc(Cl)cc21 (centres undefined) | 27 | 17 | 23 | 8 | 10 | – | 159 | 21 | 23 | > 100 | 175 | 14 | 0 | > 10 | 8.96 | –
5 | CCC1(CCCCN2CCN(c3ccc(Cl)cc3)CC2)C(=O)Nc2cc(F)ccc21 (centres undefined) | 135 | 33 | 29 | 177 | 46 | > 10 | 272 | 9 | 99 | > 100 | 215 | 130 | 9 | – | – | –
6 | O=C1Nc2ccccc2C1CCCCN1CCN(c2cccc(Cl)c2)CC1 (centres undefined) | 4310 | 216 | 39 | 744 | 21 | > 10 | 53 | 9 | 827 | 135 | 26 | 114 | – | – | – | 7.18
